These results are taken from ChEMBL document CHEMBL3045615, “Synthesis and herbicidal evaluation of novel 3-[(alpha-hydroxy-substituted)benzylidene]pyrrolidine-2,4-diones” (J Agric Food Chem, 2005).

As usually defined, the inhibition is the percentage by which the read-out fell short of the control.

Assay type in all cases: functional
The test system of test [1] is Brassica rapa subsp. oleifera. In words: Herbicidal activity against Brassica rapa subsp. oleifera assessed as inhibition in green house at 1500 g/ha pre-emergence treatment measured after 15 days. Conditions: 360 h. In short, it runs like this:
(§1)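 Greenhouse pot test. Two replicates per treatment. Control was the same amount of water, N,N-dimethylformamide and Tween 20. Fresh weights were taken 15 days after treatment, and percentage inhibition was calculated relative to controls.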

Test [2] deals with Echinochloa crus-galli. As to the kind of experiment: Herbicidal activity against Echinochloa crus-galli (barnyard grass) assessed as inhibition of seedling growth at 100 ug/ml at 28 +/- 1 degC measured after 65 hr by cup test.
The subject of test [3] is Echinochloa crus-galli. In words: Herbicidal activity against Echinochloa crus-galli (barnyard grass) assessed as inhibition of seedling growth at 10 ug/ml at 28 +/- 1 degC measured after 65 hr by cup test.
Test [4] deals with Brassica rapa subsp. oleifera. As to the kind of experiment: Herbicidal activity against Brassica rapa subsp. oleifera assessed as inhibition of root growth at 100 ug/ml at 28 +/- 1 degC measured after 65 hr by root test. In short, it runs like this: (§2)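 Rape seeds were presoaked 4 h in distilled water. About 15 seeds were placed per 6-cm Petri plate on filter paper pre-wetted with 2 mL inhibitor solution. Plates germinated in the dark for 65 h at 28 ± 1 °C. Root length of 10 roots per plate was measured and averaged. Result expressed as percentage inhibition.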

The subject of test [5] is Brassica rapa subsp. oleifera. As to the kind of experiment: Herbicidal activity against Brassica rapa subsp. oleifera assessed as inhibition of root growth at 10 ug/ml at 28 +/- 1 degC measured after 65 hr by root test. In short, it runs like this: as §2
Test [6] relates to Digitaria sanguinalis. In words: Herbicidal activity against Digitaria sanguinalis (hairy crabgrass) assessed as inhibition in green house at 375 g/ha pre-emergence treatment measured after 15 days. To be noted: 360 h. In a few lines:
as §1

For test [7], the system named is Digitaria sanguinalis. In words: Herbicidal activity against Digitaria sanguinalis (hairy crabgrass) assessed as inhibition in green house at 750 g/ha pre-emergence treatment measured after 15 days. Conditions: 360 h. In short, it runs like this: as §1
Test [8] relates to Echinochloa crus-galli. In words: Herbicidal activity against Echinochloa crus-galli (barnyard grass) assessed as inhibition in green house at 375 g/ha pre-emergence treatment measured after 15 days. To be noted: 360 h. In a few lines:
as §1

Test [9] deals with Echinochloa crus-galli. As to the kind of experiment: Herbicidal activity against Echinochloa crus-galli (barnyard grass) assessed as inhibition in green house at 750 g/ha pre-emergence treatment measured after 15 days. To be noted: 360 h. In a few lines: as §1
The subject of test [10] is Echinochloa crus-galli. As to the kind of experiment: Herbicidal activity against Echinochloa crus-galli (barnyard grass) assessed as inhibition in green house at 1500 g/ha post-emergence treatment measured after 15 days. To be noted: 360 h. In a few lines: as §1
The test system of test [11] is Echinochloa crus-galli. As to the kind of experiment: Herbicidal activity against Echinochloa crus-galli (barnyard grass) assessed as inhibition in green house at 1500 g/ha pre-emergence treatment measured after 15 days. Conditions: 360 h. In a few lines:
as §1

Test [12] relates to Amaranthus retroflexus. In words: Herbicidal activity against Amaranthus retroflexus assessed as inhibition in green house at 1500 g/ha pre-emergence treatment measured after 15 days. Conditions: 360 h. In short, it runs like this: as §1
The subject of test [13] is Amaranthus retroflexus. As to the kind of experiment: Herbicidal activity against Amaranthus retroflexus assessed as inhibition in green house at 1500 g/ha post-emergence treatment measured after 15 days. To be noted: 360 h. In short, it runs like this:
as §1

The subject of test [14] is Brassica rapa subsp. oleifera. In words: Herbicidal activity against Brassica rapa subsp. oleifera assessed as inhibition in green house at 1500 g/ha post-emergence treatment measured after 15 days. To be noted: 360 h. In short, it runs like this:
as §1

The subject of test [15] is Digitaria sanguinalis. In words: Herbicidal activity against Digitaria sanguinalis (hairy crabgrass) assessed as inhibition in green house at 1500 g/ha post-emergence treatment measured after 15 days. To be noted: 360 h. In a few lines:
as §1

Test [16] deals with Digitaria sanguinalis. In words: Herbicidal activity against Digitaria sanguinalis (hairy crabgrass) assessed as inhibition in green house at 1500 g/ha pre-emergence treatment measured after 15 days. Conditions: 360 h. In short, it runs like this: as §1

With `COc1ccc(/C(O)=C2\C(=O)CN(C(C)C)C2=O)cc1`, the inhibition at 1500 g/ha was determined as 0% in test [1]; 75% with Echinochloa crus-galli [10]; 98% in the test on Echinochloa crus-galli [11]; 11% in the test on Amaranthus retroflexus [12]; 0% in the test with Amaranthus retroflexus [13]; 6% in [14]. Besides, the figures for the inhibition at 100 µg/mL (in the test with Echinochloa crus-galli [2]; in test [4]) were 80% and 71%, respectively. Besides, the inhibition at 10 µg/mL in the test on Echinochloa crus-galli [3] was determined as 80%; in test [5], 12%. Also, the figures for the inhibition at 375 g/ha in the test with Digitaria sanguinalis [6] and in the test on Echinochloa crus-galli [8] were 38% and 20%, respectively. Further, the inhibition at 750 g/ha amounted to 54% with Digitaria sanguinalis [7] and 92% in the test with Echinochloa crus-galli [9].

As for `Cc1ccccc1/C(O)=C1\C(=O)CN(C(C)C)C1=O`, the inhibition at 1500 g/ha in [1] was found to be 0%; in the test with Echinochloa crus-galli [10], 76%; with Echinochloa crus-galli [11], 84%; with Amaranthus retroflexus [12], 50%; in the test on Amaranthus retroflexus [13] it was 0%; in test [14], 44%. In addition, the inhibition at 100 µg/mL in the test with Echinochloa crus-galli [2] turned out to be 77%; in [4], 62%. The figures for the inhibition at 10 µg/mL (in the test with Echinochloa crus-galli [3]; in test [5]) were 77% and 15%, respectively. Besides, the inhibition at 375 g/ha in the test with Digitaria sanguinalis [6] worked out at 30%; with Echinochloa crus-galli [8], 43%. Also, the results for the inhibition at 750 g/ha in the test on Digitaria sanguinalis [7] and with Echinochloa crus-galli [9] were 66% and 68%, respectively.

Take `Cc1ccc(/C(O)=C2\C(=O)CN(C(C)C)C2=O)cc1`: the inhibition at 1500 g/ha in test [1] came to 24%; in the test with Echinochloa crus-galli [10] it was 67%; with Echinochloa crus-galli [11] it was 77%; with Amaranthus retroflexus [12] it was 11%; in the test on Amaranthus retroflexus [13], 0%; in test [14], 20%. Moreover, the figures for the inhibition at 100 µg/mL (with Echinochloa crus-galli [2]; in test [4]) were 78% and 86%, respectively. Moreover, the inhibition at 10 µg/mL in the test on Echinochloa crus-galli [3] came out at 77%; in [5], 8%. Besides, the values for the inhibition at 750 g/ha in the test with Digitaria sanguinalis [7] and with Echinochloa crus-galli [9] were 0% and 22%, respectively.

As to `COc1ccc(/C(O)=C2\C(=O)CN(C(C)(C)C)C2=O)cc1`, the inhibition at 1500 g/ha in test [1] is 21%; with Echinochloa crus-galli [10], 66%; with Echinochloa crus-galli [11] it was 93%; with Amaranthus retroflexus [12], 23%; with Amaranthus retroflexus [13], 0%; in test [14], 0%. In addition, the inhibition at 100 µg/mL amounted to 80% with Echinochloa crus-galli [2] and 78% in [4]. In addition, the inhibition at 10 µg/mL came to 79% with Echinochloa crus-galli [3] and 5% in test [5]. In addition, the results for the inhibition at 375 g/ha in the test on Digitaria sanguinalis [6] and with Echinochloa crus-galli [8] were 8% and 0%, respectively. The results for the inhibition at 750 g/ha in the test with Digitaria sanguinalis [7] and with Echinochloa crus-galli [9] were 58% and 73%, respectively.

As to `COc1ccccc1/C(O)=C1\C(=O)CN(C(C)C)C1=O`, the inhibition at 1500 g/ha in [1] is 0%; in the test with Echinochloa crus-galli [10], 87%; in the test with Echinochloa crus-galli [11] it was 93%; in the test on Amaranthus retroflexus [12], 16%; with Amaranthus retroflexus [13] it was 0%; in test [14], 21%. Moreover, the inhibition at 100 µg/mL in the test with Echinochloa crus-galli [2] stood at 78%; in [4], 59%. Also, the inhibition at 10 µg/mL was 77% with Echinochloa crus-galli [3] and 3% in test [5].

For the compound `Cc1ccc(/C(O)=C2\C(=O)CN(C(C)C)C2=O)c(C)c1`, the inhibition at 1500 g/ha in test [1] was 20%; in the test on Echinochloa crus-galli [10], 66%; with Echinochloa crus-galli [11], 71%; with Amaranthus retroflexus [12], 13%; in the test with Amaranthus retroflexus [13], 0%; in test [14], 16%. Further, the inhibition at 100 µg/mL was 76% with Echinochloa crus-galli [2] and 54% in [4]. The inhibition at 10 µg/mL in the test with Echinochloa crus-galli [3] was found to be 74%; in [5], 10%.

On to `CCCCCc1ccc(/C(O)=C2\C(=O)CN(C(C)C)C2=O)cc1`, for which the inhibition at 100 µg/mL worked out at 12% in the test with Echinochloa crus-galli [2] and 29% in test [4]. Besides, the inhibition at 10 µg/mL stood at 5.7% in the test with Echinochloa crus-galli [3] and 14% in test [5].

Take `CCCc1ccc(/C(O)=C2\C(=O)CN(C(C)C)C2=O)cc1`: the inhibition at 100 µg/mL in the test on Echinochloa crus-galli [2] is 57%; in test [4], 86%. The inhibition at 10 µg/mL with Echinochloa crus-galli [3] was 27%; in [5], 60%.

Consider `O=C1CN(C2CC2)C(=O)/C1=C(\O)c1cccc(Oc2ccccc2)c1`, for which the inhibition at 1500 g/ha amounted to 0% in [1]; 10% in the test on Digitaria sanguinalis [15]; 0% in the test on Digitaria sanguinalis [16]; 15% with Echinochloa crus-galli [10]; 0% in the test with Echinochloa crus-galli [11]; 0% with Amaranthus retroflexus [12]. The inhibition at 1500 g/ha is 9% in the test on Amaranthus retroflexus [13] and 3% in test [14]. The inhibition at 100 µg/mL stood at 66% in the test on Echinochloa crus-galli [2] and 80% in [4]. In addition, the inhibition at 10 µg/mL in the test with Echinochloa crus-galli [3] stood at 58%; in test [5], 28%.

For the compound `CC(C)N1CC(=O)/C(=C(/O)c2cccc(Oc3ccccc3)c2)C1=O`, the inhibition at 1500 g/ha (in test [1]; in the test with Digitaria sanguinalis [15]; in the test on Digitaria sanguinalis [16]; with Echinochloa crus-galli [10]; with Echinochloa crus-galli [11]; with Amaranthus retroflexus [12]) was 0% each time. In addition, the inhibition at 1500 g/ha in the test on Amaranthus retroflexus [13] is 9%; in test [14], 0%. The inhibition at 100 µg/mL came to 67% in the test on Echinochloa crus-galli [2] and 81% in [4]. Further, the inhibition at 10 µg/mL amounted to 57% with Echinochloa crus-galli [3] and 0% in [5].

For `COc1ccc(/C(O)=C2\C(=O)CN(C3CC3)C2=O)cc1OC`, the inhibition at 1500 g/ha in test [1] came out at 0%; with Digitaria sanguinalis [15], 0%; in the test with Digitaria sanguinalis [16], 11%; with Echinochloa crus-galli [10] it was 3%; in the test with Echinochloa crus-galli [11], 0%; with Amaranthus retroflexus [12], 0%. The inhibition at 1500 g/ha (with Amaranthus retroflexus [13]; in [14]) was 0% each time. The inhibition at 100 µg/mL in the test with Echinochloa crus-galli [2] amounted to 65%; in test [4], 72%. The inhibition at 10 µg/mL came to 0% in the test with Echinochloa crus-galli [3] and 69% in [5].

As for `COc1cc(/C(O)=C2\C(=O)CN(C(C)C)C2=O)cc(OC)c1OC`, the inhibition at 100 µg/mL with Echinochloa crus-galli [2] was 0%; in test [4], 69%. The inhibition at 10 µg/mL in the test on Echinochloa crus-galli [3] stood at 0%; in test [5] it was 61%.

Take `COc1cc(OC)c(/C(O)=C2\C(=O)CN(C(C)C)C2=O)cc1OC`: the inhibition at 100 µg/mL amounted to 64% in the test with Echinochloa crus-galli [2] and 62% in test [4]. Also, the inhibition at 10 µg/mL in the test on Echinochloa crus-galli [3] was found to be 0%; in [5], 60%.

Turning to `COCCOCOc1ccccc1/C(O)=C1\C(=O)CN(C(C)C)C1=O`, the inhibition at 100 µg/mL in the test with Echinochloa crus-galli [2] was found to be 52%; in [4], 28%. For the same compound, the values for the inhibition at 10 µg/mL (in the test with Echinochloa crus-galli [3]; in test [5]) were 17% and 7%, respectively.

On to `COCCOCOc1cccc(/C(O)=C2\C(=O)CN(C(C)C)C2=O)c1`, for which the values for the inhibition at 100 µg/mL (in the test with Echinochloa crus-galli [2]; in test [4]) were 74% and 10%, respectively. For the same compound, the results for the inhibition at 10 µg/mL (with Echinochloa crus-galli [3]; in test [5]) were 8% and 0%, respectively.

Regarding `COCCOCOc1ccc(/C(O)=C2\C(=O)CN(C(C)C)C2=O)cc1`, the inhibition at 100 µg/mL in the test with Echinochloa crus-galli [2] was 21%; in [4], 51%. Also, the inhibition at 10 µg/mL in the test with Echinochloa crus-galli [3] was 0%; in test [5], 19%.
